NPY-Y1 antag: NPY-Y1 (human) receptor antagonism; HEK293-CNG Y1 cells, membrane potential fluorescence; NPY at EC95, then isoproterenol; P25929; 200,000 compounds, 1% hits; AID 1040; inhibition, % at 3.6 µM;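 active = inhibition above the campaign mean inhibition of all tested compounds plus 3 SD, cut at about 20% in these data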;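 note: 0% = DMSO wells given NPY plus isoproterenol and 100% = isoproterenol alone without NPY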
Target sequence (P25929 whole entry, looked up): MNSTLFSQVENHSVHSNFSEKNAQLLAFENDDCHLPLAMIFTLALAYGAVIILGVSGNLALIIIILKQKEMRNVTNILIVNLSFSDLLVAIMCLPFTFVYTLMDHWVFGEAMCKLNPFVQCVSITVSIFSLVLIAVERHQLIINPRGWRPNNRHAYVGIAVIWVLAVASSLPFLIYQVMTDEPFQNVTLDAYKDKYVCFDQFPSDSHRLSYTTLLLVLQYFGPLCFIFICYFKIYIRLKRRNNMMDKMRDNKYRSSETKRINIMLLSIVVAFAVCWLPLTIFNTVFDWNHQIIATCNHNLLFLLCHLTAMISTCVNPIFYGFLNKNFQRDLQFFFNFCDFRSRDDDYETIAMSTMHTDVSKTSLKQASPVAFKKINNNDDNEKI
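Material: HEK293 Y1/CNG channel cell line | Also added: NPY (25 nM), isoproterenol (1 µM), Ro 20-1724 (25 µM) | Compound: One concentration, 3.6 µM, in 0.4% DMSO | Schedule: 3 h dye uptake, 1 h room-temperature compound, 45 min post-isoproterenol | Signal: Membrane-potential fluorescent dye readout | Read-out: % inhibition of NPY effect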
NPY1 pot ag: potentiators or agonists of human neuropeptide Y receptor Y1. P25929. 220,000 compounds, 0.37% hits. activation, % at 3.6 µM. NPY-Y1 expressing cells, potentiator/agonist activation; in the data active = activation above about 33%, passing the limit was not always enough;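 note: cells stimulated with NPY at EC10 then isoproterenol at EC100; 0% = low agonist plus stimulus and 100% = saturating agonist plus stimulus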
NPY Y2 blocker: NPY-Y2 (human) receptor antagonism; AID 793; inhibition, % at 2.7 µM; P49146; 140,000 compounds, 0.99% hits; NPY-Y2 expressing cells, antagonist mode; in the data active = inhibition above about 17%;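 note: 0% = vehicle with agonist challenge and 100% = reference antagonist with challenge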
MT stabilizer: microtubule stabilizers in HeLa cells | HeLa tubulin immunostaining HCS, 24 h; share of cells brighter than vehicle mean+2SD | % tubulin-high responders, % at 10 µM | 200,000 compounds, 0.83% hits;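 active = plate Z-score above 3 for both tubulin-high and condensed-nucleus cell shares, with cell loss under 80%, at 10 µM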;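 note: anti alpha tubulin signal scored within the nucleus-defined area of each cell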
b-catenin transl: alters nuclear translocation of beta-catenin in HeLa cells; immunofluorescence imaging; nuclear translocation activity, % at 5 µM; 190,000 compounds, 0.3% hits; AID 1665;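 active = nuclear translocation activity above 50% at 5 µM, with a well cell count of 50 or more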;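 note: per-cell ratio of nuclear to cytoplasmic median beta-catenin stain intensity; plate controls were DMSO negative control for no effect and GSK-3 inhibitor IX positive control for full effect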
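Test system: HeLa cells, endogenous beta-catenin; Compound: single 5 µM dose plus 0.02–20 µM confirmation series; Times: compound exposure 24 h at 37°C; Signal: fluorescence imaging of beta-catenin antibody stain plus DAPI; Read-out: % activation, nuclear-to-cytoplasmic median beta-catenin signal ratio per cell.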
NPY-Y2 PAM-ag: human NPY-Y2 potentiation or agonism, primary screen. 220,000 compounds, 0.45% hits. activation, % at 3.6 µM. cells expressing NPY-Y2, potentiator/agonist read-out. AID 1359; in the data active = activation above about 27%;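 note: cells stimulated with NPY near EC25 plus isoproterenol at EC100; 0% = vehicle plus submaximal agonist and 100% = vehicle plus saturating agonist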
NPY-Y1 antag ct: counter-screen for NPY-Y2 antagonists: human NPY-Y1 antagonism. shares compounds with NPY Y2 blocker. cell-based NPY-Y1 antagonism counterscreen. inhibition, % at 3.6 µM. 710 compounds, 19% hits. AID 1256;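 note: cells challenged with NPY then isoproterenol with cAMP sensed through a CNG channel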
NPY2 antag conf: human NPY-Y2 antagonism, confirmation; shares compounds with NPY Y2 blocker; HEK293 NPY-Y2 CNG channel, membrane potential fluorescence; inhibition, % at 2.8 µM; 710 compounds, 32% hits; AID 1257;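 active = mean inhibition of triplicate wells above the hit cutoff set in the primary screen, cut at about 17% in these data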;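 note: 0% = DMSO with NPY challenge and 100% = BIIE0246 high control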
NPY-Y1 ant conf: human NPY-Y1 antagonism, confirmation. shares compounds with NPY-Y1 antag. HEK293-CNG NPY-Y1, membrane potential fluorescence, cAMP; NPY challenge against isoproterenol-raised cAMP. inhibition, % at 3.6 µM. 1,200 compounds, 21% hits. AID 1254;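 note: 0% = vehicle with agonist plus stimulus and 100% = stimulus alone without agonist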
NPY2 antag ctr: counter-screen for NPY-Y1 antagonists: human NPY-Y2 antagonism | 1,200 compounds, 28% hits | HEK293 NPY-Y2 CNG membrane potential fluorescence; cells given NPY, then isoproterenol | shares compounds with NPY-Y1 antag | inhibition, % at 3.6 µM; in the data active = inhibition above about 17%;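 note: 0% = DMSO with agonist challenge and 100% = reference antagonist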
NPY-Y2 confirm: confirmation of human NPY-Y2 receptor potentiators or agonists; shares compounds with NPY-Y2 PAM-ag; activation, % at 3.6 µM; cell-based NPY-Y2 potentiator/agonist assay; AID 1539; 450 compounds, 20% hits; in the data active = activation above about 33%
NPY-Y1 counter: potentiates or activates NPY-Y1, counter-screen for NPY-Y2 hits; shares compounds with NPY-Y2 PAM-ag; Y1 HEK293-CNG cells, membrane potential fluorescence; activation, % at 3.6 µM; 450 compounds, 20% hits; AID 1651; in the data active = activation above about 45%;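 note: cells stimulated with submaximal NPY then isoproterenol with phosphodiesterase inhibitor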
NPY-Y1 agonist 2: counter-screen for NPY-Y2 potentiators: agonists of human NPY-Y1 | shares compounds with NPY-Y2 PAM-ag | HEK293 Y1-CNGC, membrane potential fluorescence, agonism | activation, % at 3.6 µM | 450 compounds, 37% hits | AID 1702;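 active = activation above the mean of DMSO-only control wells plus 3 SD, cut at about 18% in these data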;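 note: cells stimulated with 1 µM isoproterenol plus the PDE inhibitor Ro 20-1724; 0% = isoproterenol with DMSO and no NPY and 100% = 40 nM NPY; Y1 agonists lower the membrane potential dye signal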
CNGC inhibitor: counter-screen for NPY-Y2 potentiators: inhibitors of CNG channel activity; HEK293-CNG parental, isoproterenol cAMP, membrane potential fluorescence; inhibition, % at 3.6 µM; shares compounds with NPY-Y2 PAM-ag; 450 compounds, 32% hits; AID 1703;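 active = inhibition above the control-well mean plus 3 SD of those wells, cut at about 22% in these data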;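 note: 0% = DMSO with isoproterenol and 100% = DMSO without isoproterenol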
NPY-Y2 ag 2: activates human NPY-Y2 receptor in potentiator counter-screen | shares compounds with NPY-Y2 PAM-ag | HEK293 Y2/CNGC cells, membrane potential fluorescence, agonist mode | activation, % at 3.6 µM | 450 compounds, 56% hits | AID 1710;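 active = activation above the mean of solvent-only control wells plus 3 SD, cut at about 10% in these data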;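 note: cells stimulated by isoproterenol with no NPY added so direct agonism is tested; 0% = DMSO with isoproterenol alone and 100% = NPY at EC100 plus isoproterenol; agonism lowers probe fluorescence through less cAMP and CNG channel opening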
* marks the source's active call; other numbers are inactive results; . = no result shown. Rows were chosen to be rich in hits. Some 2.6% of all compounds tested hit in one or more screens of this group. Cut-off read from the data, not from the text of the source, unless noted: active = inhibition above about 20%; inactive = the rest.

SMILES	NPY-Y1 antag	NPY1 pot ag	NPY Y2 blocker	MT stabilizer	b-catenin transl	NPY-Y2 PAM-ag	NPY-Y1 ant conf	NPY2 antag ctr	others
C[C@H]1CC[C@H]2C(=O)N3[C@H](c4ccccc4Br)[C@@H](C)CC[C@H]3C(=O)N2[C@@H]1c1ccccc1Br	27.7*	-3.8	12.4	7.6	-2.5	16.7	19.6	9.0
O=C(Nc1ccccc1)c1cc(N2CCOCC2)nc2ccccc12	4.7	-7.7	3.4	2.2	-0.1	-2.5	.	.
N#Cc1c(N2CCN(C(=O)c3ccccc3)CC2)nc(-c2ccccc2)c2c1CCCC2	26.7*	-18.4	6.5	0.8	-4.5	-7.7	16.9	10.9
CCn1nnc(-c2ccccc2NC(=O)c2ccc(-n3cnnn3)cc2)n1	23.2*	12.5	6.0	2.2	0.8	-5.7	13.9	6.4
CC(=O)n1cc([C@@H]2C=C(C(=O)Nc3ccccc3)O[C@H](OCc3ccc(CO)cc3)C2)c2ccccc21	34.3*	-16.9	.	4.8	-1.1	-24.2	19.9	9.2
N#CC1(Cc2ccc(Cl)cc2)c2ccccc2C=CN1C(=O)c1ccccc1 (centres undefined)	12.8	-15.5	14.2	1.8	-5.6	-10.7	.	.
CCCC(OC(=O)CN1C(=O)COc2ccccc21)C(=O)NC1CCCC1 (centres undefined)	24.0*	2.4	11.0	2.0	1.3	-19.6	1.1	3.5
COC(=O)c1ccc(-c2noc(CN3CCCCC3c3nccn3C)n2)cc1 (centres undefined)	32.5*	-5.0	.	1.6	-1.2	-1.5	8.8	11.6
COc1ccc(N2CCN(C(=O)c3ccc(SC)cc3OC)CC2)cc1	4.0	20.3	.	2.2	0.0	5.2	.	.
Cc1onc(-c2ccccc2)c1CNS(=O)(=O)c1ccccc1[N+](=O)[O-]	.	-2.3	.	.	-5.0	8.9	.	.
c1ccc(C(Cc2nc(-c3ccncc3)no2)c2ccccc2)cc1	3.0	38.4	22.9*	2.6	.	41.6*	.	.	NPY-Y1 antag ct=8.6;NPY2 antag conf=4.4;NPY-Y2 confirm=13.9;NPY-Y1 counter=-11.3;NPY-Y1 agonist 2=2.3;CNGC inhibitor=-8.8;NPY-Y2 ag 2=2.5
CCOC(=O)CC1C(=O)NCCN1C(=O)c1cc2c(=O)n3ccccc3nc2s1 (centres undefined)	98.1*	-9.8	2.7	3.5	-6.5	-16.8	1.5	2.8
CCc1cccc(CC)c1NC(=O)Cn1c(-c2ccc(F)cc2)noc1=O	30.3*	-6.6	.	2.2	-2.5	-12.4	16.7	5.9
COc1ccc(CCNC(=O)CN2CCN(c3cccc(C(F)(F)F)c3)CC2)cc1	8.2	0.1	6.3	2.2	.	-13.5	.	.
Cc1ccc(S(=O)(=O)NC(C(=O)N2CCOCCOCCOCC2)c2ccccc2)cc1 (centres undefined)	6.0	-11.7	.	3.8	-0.3	1.4	.	.
